Results on 13 compounds are retold here after ChEMBL document CHEMBL1138436, “Biological activity and chemistry of taxoids from the Japanese yew, Taxus cuspidata” (J Nat Prod, 2004).

In brackets after ≈: the same amount, converted by molar mass.

For one experiment, the system named is P388. Nature of the experiment: Antitumor activity against vincristine-resistant mouse P388 cells implanted in CDF1 mouse at 0.1 mg/kg assessed as median survival time relative to control. It is filed as functional. Put shortly:
(§1)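 CDF1 mice were implanted i.p. with P388/VCR (vincristine-resistant) leukemia cells on day 0. Vincristine was given i.p. daily for 5 days, alone or together with a taxoid at 200 mg/kg. There were 5 mice per group. T/C (%) is the median survival time of treated mice divided by that of untreated control mice.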
As usually defined, the T/C is the ratio of treated to control. `CC[C@]1(O)C[C@H]2CN(CCc3c([nH]c4ccccc34)[C@@](C(=O)OC)(c3cc4c(cc3OC)N(C=O)[C@H]3[C@@](O)(C(=O)OC)[C@H](OC(C)=O)[C@]5(CC)C=CCN6CC[C@]43[C@@H]65)C2)C1` [VINCRISTINE]: the T/C turned out to be 92%.

Another experiment concerns P388. Description: Antitumor activity against vincristine-resistant mouse P388 cells implanted in CDF1 mouse at 0.2 mg/kg assessed as median survival time relative to control. It is filed as functional. Put shortly:
as §1
Consider `CC[C@]1(O)C[C@H]2CN(CCc3c([nH]c4ccccc34)[C@@](C(=O)OC)(c3cc4c(cc3OC)N(C=O)[C@H]3[C@@](O)(C(=O)OC)[C@H](OC(C)=O)[C@]5(CC)C=CCN6CC[C@]43[C@@H]65)C2)C1` [VINCRISTINE], for which the T/C turned out to be 110%.

Test system in the next experiment: not listed separately
Description: Reversal of multidrug resistance in human 2780AD cells assessed as increase in vincristine accumulation at 1 ug/ml relative to verapamil. It is filed as functional, A2780 ADR.
As to `C=C1[C@@H](OC(=O)/C=C/c2ccccc2)CC[C@@]2(C)[C@@H](OC(C)=O)[C@H](OC(C)=O)[C@@]34[C@H](C)C(=O)C[C@@](O)([C@@H](OC(C)=O)[C@@]132)C4(C)C`, the Activity amounted to 204%.
The same measure, in the same setting: as for `C=C1[C@@H](OC(=O)/C=C/c2ccccc2)CC[C@@]2(C)[C@@H](OC(C)=O)[C@H](OC(C)=O)[C@@]34O[C@]3(C)C(=O)C[C@@H]([C@@H](OC(C)=O)[C@H]12)C4(C)C`, the figure is 142%.

Test system in the next experiment: not listed separately
Nature of the experiment: Reversal of multidrug resistance in human 2780AD cells assessed as increase in vincristine accumulation at 10 ug/ml relative to verapamil. The class given is functional, A2780 ADR.
For the compound `C=C1[C@@H](OC(=O)/C=C/c2ccccc2)CC[C@@]2(C)[C@@H](OC(C)=O)[C@H](OC(C)=O)C3=C(C)C(=O)C[C@@H]([C@@H](O)[C@H]12)C3(C)C`, the Activity was 191%.
For the compound `C=C1[C@@H](OC(=O)/C=C/c2ccccc2)CC[C@@]2(C)[C@@H](O)[C@H](OC(C)=O)C3=C(C)C(=O)C[C@@H]([C@@H](OC(C)=O)[C@H]12)C3(C)C`, the Activity amounted to 185%.

Another experiment concerns KB. Nature of the experiment: Cytotoxicity against human KB cells. It is filed as functional, cell-based.
Broadly, the IC50 is the concentration that gives 50% inhibition. Turning to `C/C=C(\C)C(=O)N[C@@H](c1ccccc1)[C@@H](O)C(=O)O[C@H]1C[C@@]2(O)[C@@H](OC(=O)c3ccccc3)[C@@H]3[C@]4(OC(C)=O)CO[C@@H]4C[C@H](O)[C@@]3(C)C(=O)[C@H](OC(C)=O)C(=C1C)C2(C)C` [CEPHALOMANNINE], the IC50 was determined as 1.5 ng/mL (≈ 1.8 nM).
Compound `C=C1[C@@H](OC(=O)/C=C/c2ccccc2)C[C@H](OC(C)=O)[C@@]2(CO)[C@@H](OC(C)=O)[C@H](OC(C)=O)[C@]3(O)[C@@]4(C)CO[C@]3(C)C(=O)C[C@H]4[C@@H](OC(C)=O)[C@H]12` [TAXUSPINE S] came in with a concentration for half-maximal inhibition (IC50) of 80 ng/mL (≈ 112 nM).
On the same count and under the same terms, with `CC(=O)O[C@@]12CO[C@@H]1C[C@@H](O)[C@@]1(C)C(=O)[C@H](O)C3=C(C)[C@@H](OC(=O)[C@H](O)[C@@H](NC(=O)c4ccccc4)c4ccccc4)C[C@@](O)([C@@H](OC(=O)c4ccccc4)[C@H]21)C3(C)C` the figure was 1.5 ng/mL (≈ 1.85 nM); with `CC(=O)O[C@H]1C[C@H]2[C@@H](OC(C)=O)/C=C3\C[C@](C)(C(=O)[C@H](O)C(=C1C)C2(C)C)[C@@H](OC(C)=O)C[C@@H]3O` [TAXUSPINE W], 80 ng/mL (≈ 162 nM).
Still for that read-out and setting: with `CC(=O)O[C@H]1C(=O)[C@@]2(C)[C@H]([C@H](OC(=O)c3ccccc3)[C@]3(O)C[C@H](OC(=O)[C@H](O)[C@@H](NC(=O)c4ccccc4)c4ccccc4)C(C)=C1C3(C)C)[C@]1(OC(C)=O)CO[C@@H]1C[C@@H]2O` [PACLITAXEL] the figure was 1.5 ng/mL (≈ 1.76 nM).
Consider `CCCCCC(=O)N[C@@H](c1ccccc1)[C@@H](O)C(=O)O[C@H]1C[C@@]2(O)[C@@H](OC(=O)c3ccccc3)[C@@H]3[C@]4(OC(C)=O)CO[C@@H]4C[C@H](O)[C@@]3(C)C(=O)[C@H](O)C(=C1C)C2(C)C` [10-DEACETYLTAXAYUNNANINE A], for which the IC50 stood at 1.5 ng/mL (≈ 1.86 nM).
Take `CCCCCC(=O)N[C@@H](c1ccccc1)[C@@H](O)C(=O)O[C@H]1C[C@@]2(O)[C@@H](OC(=O)c3ccccc3)[C@@H]3[C@]4(OC(C)=O)CO[C@@H]4C[C@H](O)[C@@]3(C)C(=O)[C@H](OC(C)=O)C(=C1C)C2(C)C` [TAXOL C]: half-maximal inhibition (IC50) required 1.5 ng/mL (≈ 1.77 nM).
Compound `CCCC(=O)N[C@@H](c1ccccc1)[C@@H](O)C(=O)O[C@H]1C[C@@]2(O)[C@@H](OC(=O)c3ccccc3)[C@@H]3[C@]4(OC(C)=O)CO[C@@H]4C[C@H](O)[C@@]3(C)C(=O)[C@H](OC(C)=O)C(=C1C)C2(C)C` [TAXCULTIN] registered an IC50 of 1.5 ng/mL (≈ 1.83 nM).
Still for that read-out and setting: as for `C=C1[C@@H](OC(=O)/C=C/c2ccccc2)CC[C@@]2(C)[C@@H](O)[C@H](OC(C)=O)C3=C(C)C(=O)C[C@@H]([C@@H](OC(C)=O)[C@H]12)C3(C)C`, the figure is 80 ng/mL (≈ 142 nM).
